System: MS2 coat protein
Test: apparent Kd, MS2 coat protein; higher = weaker binding; RNA-MaP array; FMN 200 µM where present
In short: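 On Illumina sequencing-chip clusters, designs were transcribed by stalled E. coli RNA polymerase and titrated with SNAP-549-labelled MS2 coat protein (0.7 or 1.5 nM, doubling to 3 µM), without and then with constant ligand, in 100 mM Tris-HCl pH 7.5, 80 mM KCl, 4 mM MgCl2, BSA, DTT, yeast tRNA and Tween-20. Apparent Kd is the median of filtered per-cluster curve fits to green signal normalised to red-channel RNA signal and control-cluster median Fmax.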

[1] = designed as: ON switch for flavin mononucleotide, no ligand
[2] = ligand present: flavin mononucleotide, designed as: ON switch for flavin mononucleotide
[3] = designed as: OFF switch for flavin mononucleotide, no ligand
[4] = ligand present: flavin mononucleotide, designed as: OFF switch for flavin mononucleotide

Sequence | apparent Kd [1] [nM] | apparent Kd [2] [nM] | apparent Kd [3] [nM] | apparent Kd [4] [nM]
GCUGUCGCUUGAGGAUAUGGUCAGCUUUGCUGACCAGAAGGCAUGUCAAUAGACAUGAGGAUCACCCAUGUAGUAAGGGCGGCU | 339 | 122 |  | 
AAAGUCGGAAGAUAAUAAUGAAUACAUGAGGAUCACCCAUGUAAGGAUAUGCAGUGGAAUACACUGCAGAAGGUACAAACCGAC |  |  | 14.7 | 19.8
UGAACUAUGUAGAAGGCCCAUAUCUAUAUUUAGGGAGGAUAUACAUGAGGAUCACCCAUGUAUAGAGCGGGUGGACCCGUCACU |  |  | 39 | 72.1
ACAUGAGGAUCACCCAUGUUCACAUAGGAUAUUGAUUAUAUUGGUUUAAGAAUAGUAAUUAACCUCAAGAAGGAUGCCUGAUCU | 14.9 | 12 |  | 
AGAUGGCGAGGAUAUACAUGAGGAUCACCCAUGUGAAGAAGAAUAGUGAGGAAGAAAAGUAGAAGGCGCUGUCA |  |  | 53.6 | 180
CGUGACGACAUAGGAUAUUGAUACAUGAGGAUCACCCAUGUCACCCAUUUAUAUAUUAGUGAUGACAAGAAGGAUGUGGUCACG | 33.3 | 7.13 |  | 
CAGUACUGAGGAUAUACAUGAGGAUCACCCAUGUGAAUAGCAUAGGAAACUAUGCUAUGUAGAAGGCAGUACUG |  |  | 14.1 | 22.6
AGCUGUGGCCGAGGAUAUCUAAUAUCUCAAACCGAAAUAUAAUCGGACAUGAGGAUCACCCAUGUAGAGAAGGCGGUCUCAGCA |  |  | 31.1 | 85
AGACGGAGCUGAGGAUAUACAUGAGGAUCACCCAUGUAAGAUCUCCAGGAAACUGGAGAUCAAAAGUAGAAGGCAGCUCCGUCA |  |  | 15.1 | 23.1
CGUAUGUAAGGAUAUAGCCACAUUACGAAUAAGUAGUGUGGCUAGAAGGUACAUGAGGAUCACCCAUGUAUGGG |  |  | 153 | 85.3
AUAAACCAAGGAUAUACAUGAGGAUCACCCAUGUUCCCUUGAACCCAGGGUAUGCAAUGUAGAAGGUGGGAAAC |  |  | 20 | 29.5
AUUUAGUGCGAGAAGGCGUGGUCACAUGAGGAUCACCCAUGUCAGUACACGAGGAUAUCGUUUCGCUGUGUAAACACAAGCGAC | 40.3 | 6.15 |  | 
AGACGGAGCAGAGGAUAUACAUGAGGAUCACCCAUGUAAAUGAAAGAUAGCAGCAAAGCUGCAAUGUAGAAGGCUGCUCCGUCA |  |  | 29.2 | 83.8
AGCUAGUCAGGAUAUACGUGCAUGUCAAAAGACGUGAAGGGACAUGAGGAUCACCCAUGUAGAAGGGACUAGCA |  |  | 54.5 | 231
AUACAUGAGGAUCACCCAUGUUACUGGGUCUAAAUAGAACGUAGAAGGAUGUAUUUACACAUAACAUAGGAUAUACUAUAUAGU |  |  | 153 | 72.8
GACUUGUCAGGAUAUCUUACAUUUGCAUCUUAGUUACCAUUGGAGAAGGGACAUGAGGAUCACCCAUGUUUGGU |  |  | 35.1 | 34.4
AAGCGAAAGCUAAAAUAUCUAUCAGAGGAUAUUUAUGAUACAUGAGGAUCACCCAUGUAGCGCUGGGAGAAGGCUGAUAGAUAA | 6.44 | 4.98 |  | 
GGAUAGGACAGAGGAUAUACGUGCUAGAGAUACUAGCAAAAUUUCCGCACAUGAGGAUCACCCAUGUAGAAGGCUGUCCUAUCG |  |  | 5.82 | 9.26
GCAGGUUAAGUCAGGAUAUACCUAUGGAUACAUAGGUAGAAGGGACAUGAGGAUCACCCAUGUGGCUCACCUGC |  |  | 24.2 | 40.2
GUCCUUAACGAGGAUAUCGGGCGGGUUUUUGUUUGAGAAGGUGUGACAUGAGGAUCACCCAUGUGGCGCGUGGG |  |  | 318 | 258
UGUCGGAGCAGAGGAUAUUACAUGAGGAUCACCCAUGUAUGAAUCAAUAGCUGGAAACAGCAAUGUAAGAAGGCUGCUCCGACA |  |  | 7.86 | 26.6
GCAGCUUGGCAGAAGGCCUAGGUGGCGGACCUAGGAGGAUAUGCUACAUGAGGAUCACCCAUGUGGGUGGGAGAAUCCUAGGAG |  |  | 133 | 132
GUAGCUAUCGGAGGAUAUCCUCAGCGGAAACGCACAUGAGGAUCACCCAUGUAAAUAAAUAAUUUGGAGAAGGCCGAUAGCUAC | 292 | 18.6 |  | 
UUGGACGUCGUAGGCUAUGUAGGAUAUUCCUACAUGAGGAUCACCCAUGUUGACAUGGAAGAAGGACAGAAGGACGAUGUCCAU | 173 | 4.35 |  | 
AGACCGUUCGAGAAGGUGCGAGAGAAAUGUGAGUGAGGAUAUUGAAACAUGAGGAUCACCCAUGUCAUGAGGAUCGCCGAUGUG | 39.6 | 31.6 |  | 
UUGCUCAAUUGGGCAGGAACCUCACAUGAGGAUCACCCAUGUCAGGAUAUCCUAGUUUGGACGUAGGAGAAGGGACAGAGUAUC |  |  | 157 | 152
GCUAUUGAUGUAGGAUAUGAUAUAGAAACUAUGUCAGAAGGACAUGAGGAUCACCCAUGUCAAUGGAUGGAGAGAAGAAAUGGC |  |  | 47.8 | 59.2
UCUGCAUAGUCAGGAUAUGCAAAGUAAUGUAUGGAAACAUACAUUACAACAUGAGGAUCACCCAUGUAGAAGGGACUGUGCAGA |  |  | 14 | 13

Sequence | apparent Kd [1] [nM] | apparent Kd [2] [nM] | apparent Kd [3] [nM] | apparent Kd [4] [nM]
UGGUACAUGGGAGGAUAUGGGUUGAUAACAUGAGGAUCACCCAUGUUAAAUAAGCCGAGAGGCUACUAGAAGGCUCAUGUACCU | 327 | 10.4 |  | 
UUGAGGCACCAGAAGGACAUGAGGAUCACCCAUGUAGGAUAUGGGCAAGCCGACGUGCGCAGAUUGCUUAGUUGGGUAUCUUCU | 43.2 | 10.4 |  | 
UGCCGUUUAGGAUAUACAUGAGGAUCACCCAUGUGACAAACAUAUUUUACAAAACCAUGUAGAAGGAAACGGCA |  |  | 97.4 | 468
UUAUUAUAUGUAGGAUAUGCAUAUUAUUAUUAUGCAGAAGGACAUGAGGAUCACCCAUGUAUAUUAUUAUUAUAUAUUAUGUAU |  |  | 36.3 | 61
UGAUAACAUGUAGGAUAUCCAGCAUUGACCAUCGGAGAAGGACAUGAGGAUCACCCAUGUACCGAUACAAUGGGAUAUGGGAAU |  |  | 20.1 | 27.2
AGCUACGUUUCGUAGCAGCUAGGUGAGGAUAUCCACUCGACAUGAGGAUCACCCAUGUAAACAUGGGAGAAGGCGCCUAGAAAG | 84.9 | 10.6 |  | 
GGGCUGUCAGGAUAUAGUUCGAGUUCGGAAAUGAGCUUGAGCUAGAAGGGACAUGAGGAUCACCCAUGUGGCCC |  |  | 31.1 | 34.2
AAAUUGUCAGGAUAUCCAGCUAUACGAAAUAUGUAUACACGGGAGAAGGGACAUGAGGAUCACCCAUGUUUGAA |  |  | 36.8 | 45.9
CGUAUACAUGAGGAUCACCCAUGUGAGGAUAUGCUUUAUUAUUAUUAUUAUUAUUGUUGCAGAAGGUACAUUGC |  |  | 23.5 | 18.2
GUCCUCUCUGAGGAUAUUAUCCGGUCCGAUUGAUAAGAAGGCAGUACAUGAGGAUCACCCAUGUGGGUUGUCUG |  |  | 62.6 | 170
CGGUGACGUGUAGGAUAUGGAGGUGGGUUUUGGCCAGAAGGACAUGAGGAUCACCCAUGUGGUAGAGGGUUGGCGGCGGCCCGU |  |  | 15 | 14.7
GUUAGUUAAGGAUAUACAGGGAGCUGCGGCGUCUCGCCGCAACAUGAGGAUCACCCAUGUAGAAGGUAGCCGUU |  |  | 76.4 | 121
UAUAUAUAGUAAGGAUAUGUAUUAAUUGUAUAAACAGAAGGUACUGACAUGAGGAUCACCCAUGUUUUAGUGUGGGCAUGUAGA |  |  | 91.3 | 149
GCUUGAGCAGGAUAUACAAGCUUGAGCUGAAAAGUUCGAGUACAUGAGGAUCACCCAUGUAGAAGGGUUCGAGU |  |  | 27.5 | 32.3
GUCAGCUCGUGAGGAUAUACAACACUGCUCCGGCAGUGUAUUAAGAUCACAUGAGGAUCACCCAUGUAGAAGGCACGAGCUGAU |  |  | 13.3 | 237
CGCUGUCAUGCAGGAUAUGCAUUGGAUUGCAAUGCAGAAGGGCGAUUACAUGAGGAUCACCCAUGUGUAGACAGUGAAGAAGAG | 160 | 12.6 |  | 
CGUGCGUAUGUGAGGAUAUGCUGGUCCUUGGAUCGGCAGAAGGCACAUGAGGAUCACCCAUGUGGUGUCGUACG |  |  | 351 | 22.9
CCCUCACAUGAGGAUCACCCAUGUCAGGAUAUUCGAACGGUGUGUUUUUGGCCAGUUGGAAGAAGGGACAUAAA |  |  | 29.7 | 117
CCACUGUCAGGAUAUCGUGCAUAAGCGUUUACAUUUAUGUGCGAGAAGGGACAUGAGGAUCACCCAUGUAAACG |  |  | 417 | 653
UUGGACGUCGUAGGAUAUGUAGGAGAUUCCUACAUGAGGAUCACCCAUGUUGACAUGGAAGAAGGACAGAAGGACGAUGUCCAU | 328 | 20.4 |  | 
UUGGACCUAGGAUAUACAUGAGGAUCACCCAUGUUGGCGCACGCCCACCUGGGCCCGAGUAGAAGGAGGAAUGU |  |  | 18.9 | 20.3
ACUAAGCGAGGAUAUACUAACAAACCUCAAACAUACAUCAAACAUGAGGAUCACCCAUGUAGAAGGCGCAAACU |  |  | 27.3 | 37.6
GGUACUCAAAGAGUACUUGGUCGAACAUGAGGAUCACCCAUGUAGGAUAUGCAAAGCUAGAAGUAGCAGAAGGACAUGUGCAGC |  |  | 14.4 | 22.1
GUAGUGUAGUGAGGAUAUACGAGAUCGAUAGAUCGGCGAUCCAUAUAUACAUGAGGAUCACCCAUGUAGAAGGCACUUCACUAC |  |  | 7.5 | 91.5
UGGUACUAGGGAGGAUAUGGGAAGAUACAUGAGGAUCACCCAUGUUUAAGAAUGCCGAGAGGCAACUAGAAGGCCCUAGUAGCU | 539 | 19.9 |  | 
GGAUGACAAAGUCAUCCAAAUCGAACAUGAGGAUCACCCAUGUAGGAUAUGCAACUCAAAGAGUUGCAGAAGGACAUGUGCUUU |  |  | 40.9 | 172
GUUAGACAUGAGGAUCACCCAUGUGAGGAUAUGAUGCGAUCGUGCUGACAUGAUCGCAUCAGAAGGCACAUAUG |  |  | 133 | 190

— the EternaBench riboswitch data
